From ChEMBL document CHEMBL1143958, “Synthesis of insecticidal fluorinated anthranilic diamides” (Bioorg Med Chem, 2008)

Assays:
Myzus persicae [1] = assay: Insecticidal activity against Myzus persicae Sulzer in raddish plant by combined contact/systemic plant assay; set-up: unit not given here
Aphis gossypii [2] = assay: Insecticidal activity against Aphis gossypii glover in cotton/melon plant; type: functional, organism-based
How it was run: (§1)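 Combined contact/systemic (CON/SYS) plant assay. Test compound applied to give good foliar and soil coverage, so both contact and soil systemic exposure occur. Aphis gossypii on cotton plants; Myzus persicae on radish plants 12–15 days old, treated the same way. Run in triplicate, rates 3–5× apart where possible. Units dried 1 h, capped, held 6 days at 19–21 °C and 50–70% RH.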

Myzus persicae [3] = assay: Insecticidal activity against Myzus persicae Sulzer in raddish plant; type: functional, organism-based
How it was run: as §1

Aphis gossypii [4] = assay: Insecticidal activity against Aphis gossypii glover in cotton/melon plant by combined contact/systemic plant assay; set-up: unit not given here
Myzus persicae [5] = assay: Insecticidal activity against Myzus persicae Sulzer in raddish plant by combined contact/systemic plant assay; set-up: unit not given here; remark: listed apart in the source
Aphis gossypii [6] = assay: Insecticidal activity against Aphis gossypii glover in cotton/melon plant by combined contact/systemic plant assay
Myzus persicae [7] = assay: Insecticidal activity against Myzus persicae Sulzer in raddish plant assessed as mortality at 250 ppm by systemic plant assay; type: functional
How it was run: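 Systemic-only (SYS) plant assay on Myzus persicae. Formulated compound applied directly to the soil, avoiding any direct contact with the aphids. Percent mortality recorded at 250 ppm.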

Aphis gossypii [8] = assay: Insecticidal activity against Aphis gossypii glover in cotton/melon plant assessed as mortality at 50 ppm; type: functional
How it was run: as §1

[9] = Lipophilicity, log P of the compound; type: physicochemical; details: octanol/water
How it was run: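 Measured by reversed-phase HPLC on a C18 column at 40 °C, 1.0 mL/min. Gradient over 5 min from 99% 5 mM ammonium acetate pH 7 to 99% 5 mM ammonium acetate in acetonitrile. logP read from a calibration curve of retention times for compounds with known shake-flask octanol–water values.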

Myzus persicae [10] = assay: Insecticidal activity against Myzus persicae Sulzer in raddish plant assessed as mortality at 50 ppm; type: functional
How it was run: as §1

Myzus persicae [11] = assay: Insecticidal activity against Myzus persicae Sulzer in raddish plant assessed as mortality at 250 ppm; type: functional
How it was run: as §1

Aphis gossypii [12] = assay: Insecticidal activity against Aphis gossypii glover in cotton plant assessed as mortality at 250 ppm; type: functional
How it was run: as §1

Aphis gossypii [13] = assay: Insecticidal activity against Aphis gossypii glover in cotton/melon plant assessed as mortality at 2 ppm; type: functional
How it was run: as §1

Aphis gossypii [14] = assay: Insecticidal activity against Aphis gossypii glover in cotton/melon plant assessed as mortality at 100 ppm; type: functional
How it was run: as §1

Myzus persicae [15] = assay: Insecticidal activity against Myzus persicae Sulzer in raddish plant assessed as mortality at 100 ppm; type: functional
How it was run: as §1

Q: What does the source list for `CNC(=O)c1cc(F)cc(C)c1NC(=O)c1cc(C(F)(F)F)nn1-c1ncccc1Cl`?
A: EC50 lower 95% confidence limit (Myzus persicae [1]): 6.7; EC50 (Aphis gossypii [2]): 63.4 ppm; EC50 (Myzus persicae [3]): 30.8 ppm; EC50 upper 95% confidence limit (Aphis gossypii [4]): 201; EC50 upper 95% confidence limit (Myzus persicae [5]): 84.3; EC50 lower 95% confidence limit (Aphis gossypii [6]): 26 ppm; Activity (Myzus persicae [7]): 8%

Q: What does the source list for `CNC(=O)c1cc(Cl)cc(Cl)c1NC(=O)c1cc(C(F)(F)F)nn1-c1ncccc1F`?
A: EC50 lower 95% confidence limit (Myzus persicae [1]): 1.5; EC50 (Aphis gossypii [2]): 9.1 ppm; EC50 (Myzus persicae [3]): 3.4 ppm; EC50 upper 95% confidence limit (Aphis gossypii [4]): 16.3; EC50 upper 95% confidence limit (Myzus persicae [5]): 7; EC50 lower 95% confidence limit (Aphis gossypii [6]): 5.8 ppm; Activity (Myzus persicae [7]): 58%

Q: For `CNC(=O)c1cc(F)cc(F)c1NC(=O)c1cc(Br)nn1-c1ncccc1Cl`, which EC50 (Aphis gossypii [2]) is on record?
A: < 50 ppm

Q: And the EC50 (Myzus persicae [3])?
A: < 250 ppm

Q: And the Activity (Aphis gossypii [8])?
A: 85%

Q: And the Activity (Myzus persicae [7])?
A: 14%

Q: Which EC50 (Aphis gossypii [2]) does the source give for `CNC(=O)c1cc(Cl)cc(C)c1NC(=O)c1cc(F)nn1-c1ncccc1Cl` here?
A: > 100 ppm

Q: And the EC50 (Myzus persicae [3])?
A: > 300 ppm

Q: Which results are given for `CNC(=O)c1cc(F)cc(C)c1NC(=O)c1cc(Br)nn1-c1ncccc1Cl`?
A: EC50 (Aphis gossypii [2]): 11.3 ppm; EC50 (Myzus persicae [3]): > 300 ppm; EC50 upper 95% confidence limit (Aphis gossypii [4]): 18.5; EC50 lower 95% confidence limit (Aphis gossypii [6]): 7.2 ppm; Activity (Myzus persicae [7]): <80%

Q: What does the source list for `CNC(=O)c1cc(Cl)cc(F)c1NC(=O)c1cc(Br)nn1-c1ncccc1Cl`?
A: EC50 (Aphis gossypii [2]): 5.5 ppm; EC50 (Myzus persicae [3]): > 300 ppm; EC50 upper 95% confidence limit (Aphis gossypii [4]): 9.5; logP [9]: 2.9; EC50 lower 95% confidence limit (Aphis gossypii [6]): 3 ppm

Q: For `CNC(=O)c1cc(F)cc(Cl)c1NC(=O)c1cc(C(F)(F)F)nn1-c1ncccc1Cl`, which EC50 lower 95% confidence limit (Myzus persicae [1]) is on record?
A: 7.2

Q: And the EC50 (Aphis gossypii [2])?
A: 5.5 ppm

Q: And the EC50 (Myzus persicae [3])?
A: 9.2 ppm

Q: What about the EC50 upper 95% confidence limit (Aphis gossypii [4]) of the same compound?
A: 8.1

Q: And the EC50 upper 95% confidence limit (Myzus persicae [5])?
A: 12.9

Q: What about the EC50 lower 95% confidence limit (Aphis gossypii [6]) of the same compound?
A: 4 ppm

Q: And the Activity (Myzus persicae [7])?
A: 100%

Q: Which EC50 lower 95% confidence limit (Myzus persicae [1]) does the source give for `CNC(=O)c1cc(Cl)cc(C)c1NC(=O)c1cc(Br)nn1-c1ncccc1F` here?
A: 8.7

Q: What about the EC50 (Aphis gossypii [2]) of the same compound?
A: 3.7 ppm

Q: And the EC50 (Myzus persicae [3])?
A: 11.3 ppm

Q: And the EC50 upper 95% confidence limit (Aphis gossypii [4])?
A: 6.4

Q: What about the EC50 upper 95% confidence limit (Myzus persicae [5]) of the same compound?
A: 15.2

Q: What about the EC50 lower 95% confidence limit (Aphis gossypii [6]) of the same compound?
A: 2 ppm

Q: And the Activity (Myzus persicae [7])?
A: 29%

Q: For `CNC(=O)c1cc(Cl)cc(Cl)c1NC(=O)c1cc(F)nn1-c1ncccc1Cl`, which EC50 lower 95% confidence limit (Myzus persicae [1]) is on record?
A: 15.9

Q: And the EC50 (Aphis gossypii [2])?
A: 6.2 ppm

Q: And the EC50 (Myzus persicae [3])?
A: 20.6 ppm

Q: What about the EC50 upper 95% confidence limit (Aphis gossypii [4]) of the same compound?
A: 8.9

Q: What about the EC50 upper 95% confidence limit (Myzus persicae [5]) of the same compound?
A: 26.8

Q: What about the logP [9] of the same compound?
A: 2.6

Q: What about the EC50 lower 95% confidence limit (Aphis gossypii [6]) of the same compound?
A: 4.4 ppm

Q: What about the Activity (Myzus persicae [7]) of the same compound?
A: 2%

Q: What does the source list for `O=[N+]([O-])/N=C1\NCCN1Cc1ccc(Cl)nc1` [IMIDACLOPRID]?
A: EC50 (Aphis gossypii [2]): 0.4 ppm; EC50 (Myzus persicae [3]): 0.3 ppm

Q: With `CNC(=O)c1cc(Cl)cc(Cl)c1NC(=O)c1cc(Br)nn1-c1ncccc1Cl` as the compound, how does the EC50 lower 95% confidence limit (Myzus persicae [1]) read?
A: 1.4

Q: And the EC50 (Aphis gossypii [2])?
A: 1.6 ppm

Q: What about the EC50 (Myzus persicae [3]) of the same compound?
A: 2.1 ppm

Q: And the EC50 upper 95% confidence limit (Aphis gossypii [4])?
A: 2.4

Q: What about the EC50 upper 95% confidence limit (Myzus persicae [5]) of the same compound?
A: 3.2

Q: And the logP [9]?
A: 3

Q: What about the EC50 lower 95% confidence limit (Aphis gossypii [6]) of the same compound?
A: 0.9 ppm

Q: And the Activity (Myzus persicae [7])?
A: 22%

Q: With `CNC(=O)c1cc(Cl)cc(C)c1NC(=O)c1cc(Br)nn1-c1ncccc1Cl` [CHLORANTRANILIPROLE] as the compound, how does the EC50 (Aphis gossypii [2]) read?
A: 3.1 ppm

Q: What about the EC50 (Myzus persicae [3]) of the same compound?
A: 12.4 ppm

Q: What about the logP [9] of the same compound?
A: 3

Q: And the Activity (Myzus persicae [7])?
A: 12%

Q: What does the source list for `CNC(=O)c1cc(F)cc(F)c1NC(=O)c1cc(F)nn1-c1ncccc1Cl`?
A: Activity (Myzus persicae [10]): 80%; EC50 (Aphis gossypii [2]): < 250 ppm; EC50 (Myzus persicae [3]): < 250 ppm; Activity (Myzus persicae [11]): 100%; Activity (Aphis gossypii [12]): 70%

Q: For `CNC(=O)c1cc(Cl)cc(Cl)c1NC(=O)c1cc(C(F)(F)F)nn1-c1ncccc1Cl`, which EC50 lower 95% confidence limit (Myzus persicae [1]) is on record?
A: 2.7

Q: What about the EC50 (Aphis gossypii [2]) of the same compound?
A: 2.1 ppm

Q: And the EC50 (Myzus persicae [3])?
A: 3.4 ppm

Q: What about the EC50 upper 95% confidence limit (Aphis gossypii [4]) of the same compound?
A: 3.5

Q: What about the EC50 upper 95% confidence limit (Myzus persicae [5]) of the same compound?
A: 4.6

Q: What about the EC50 lower 95% confidence limit (Aphis gossypii [6]) of the same compound?
A: 1.4 ppm

Q: And the Activity (Myzus persicae [7])?
A: 74%

Q: Which results are given for `CNC(=O)c1cc(F)cc(Cl)c1NC(=O)c1cc(Br)nn1-c1ncccc1Cl`?
A: EC50 lower 95% confidence limit (Myzus persicae [1]): 4; EC50 (Aphis gossypii [2]): 2.5 ppm; EC50 (Myzus persicae [3]): 7.8 ppm; EC50 upper 95% confidence limit (Aphis gossypii [4]): 4.7; EC50 upper 95% confidence limit (Myzus persicae [5]): 23.2; logP [9]: 2.6; EC50 lower 95% confidence limit (Aphis gossypii [6]): 1.1 ppm; Activity (Myzus persicae [7]): 2%

Q: With `CNC(=O)c1cc(Cl)cc(Cl)c1NC(=O)c1cc(Br)nn1-c1ncccc1F` as the compound, how does the EC50 (Aphis gossypii [2]) read?
A: < 2 ppm

Q: And the EC50 (Myzus persicae [3])?
A: 1.8 ppm

Q: And the logP [9]?
A: 2.7

Q: And the Activity (Aphis gossypii [13])?
A: 89%

Q: And the Activity (Myzus persicae [7])?
A: 29%

Q: Which results are given for `CNC(=O)c1cc(F)cc(Cl)c1NC(=O)c1cc(F)nn1-c1ncccc1Cl`?
A: Activity (Aphis gossypii [14]): 89%; EC50 (Aphis gossypii [2]): < 100 ppm; EC50 (Myzus persicae [3]): < 100 ppm; Activity (Myzus persicae [15]): 65%
